Test [1] relates to A549. The test is described as follows: Antiproliferative activity against human A549 cells after 72 hrs by MTT assay. Conditions: for IC50: Homo sapiens, A549, 72 h, read-out: IC50. Type of test: functional, cell-based. An outline of the steps:
(§1)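 Cells grown in MEM with 10% FBS. About 4×10³ cells per well, pre-incubated 24 h at 37°C in 5% CO₂. Compound added at final concentrations, then 72 h. MTT added at 5 µg/mL final for 4 h at 37°C. Tested three times; IC50 taken as the average of […] determinations.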
In general terms: Tetrazolium assays rely on reduction of a dye to a coloured formazan, in cell work by metabolically active cells.

Test [2] deals with Hepatocyte growth factor receptor (Homo sapiens, UniProt P08581). The test is described as follows: Inhibition of c-Met (unknown origin) using FAM-labeled peptide substrate after 10 mins by mobility shift assay.
Chain of Hepatocyte growth factor receptor (P08581 whole entry): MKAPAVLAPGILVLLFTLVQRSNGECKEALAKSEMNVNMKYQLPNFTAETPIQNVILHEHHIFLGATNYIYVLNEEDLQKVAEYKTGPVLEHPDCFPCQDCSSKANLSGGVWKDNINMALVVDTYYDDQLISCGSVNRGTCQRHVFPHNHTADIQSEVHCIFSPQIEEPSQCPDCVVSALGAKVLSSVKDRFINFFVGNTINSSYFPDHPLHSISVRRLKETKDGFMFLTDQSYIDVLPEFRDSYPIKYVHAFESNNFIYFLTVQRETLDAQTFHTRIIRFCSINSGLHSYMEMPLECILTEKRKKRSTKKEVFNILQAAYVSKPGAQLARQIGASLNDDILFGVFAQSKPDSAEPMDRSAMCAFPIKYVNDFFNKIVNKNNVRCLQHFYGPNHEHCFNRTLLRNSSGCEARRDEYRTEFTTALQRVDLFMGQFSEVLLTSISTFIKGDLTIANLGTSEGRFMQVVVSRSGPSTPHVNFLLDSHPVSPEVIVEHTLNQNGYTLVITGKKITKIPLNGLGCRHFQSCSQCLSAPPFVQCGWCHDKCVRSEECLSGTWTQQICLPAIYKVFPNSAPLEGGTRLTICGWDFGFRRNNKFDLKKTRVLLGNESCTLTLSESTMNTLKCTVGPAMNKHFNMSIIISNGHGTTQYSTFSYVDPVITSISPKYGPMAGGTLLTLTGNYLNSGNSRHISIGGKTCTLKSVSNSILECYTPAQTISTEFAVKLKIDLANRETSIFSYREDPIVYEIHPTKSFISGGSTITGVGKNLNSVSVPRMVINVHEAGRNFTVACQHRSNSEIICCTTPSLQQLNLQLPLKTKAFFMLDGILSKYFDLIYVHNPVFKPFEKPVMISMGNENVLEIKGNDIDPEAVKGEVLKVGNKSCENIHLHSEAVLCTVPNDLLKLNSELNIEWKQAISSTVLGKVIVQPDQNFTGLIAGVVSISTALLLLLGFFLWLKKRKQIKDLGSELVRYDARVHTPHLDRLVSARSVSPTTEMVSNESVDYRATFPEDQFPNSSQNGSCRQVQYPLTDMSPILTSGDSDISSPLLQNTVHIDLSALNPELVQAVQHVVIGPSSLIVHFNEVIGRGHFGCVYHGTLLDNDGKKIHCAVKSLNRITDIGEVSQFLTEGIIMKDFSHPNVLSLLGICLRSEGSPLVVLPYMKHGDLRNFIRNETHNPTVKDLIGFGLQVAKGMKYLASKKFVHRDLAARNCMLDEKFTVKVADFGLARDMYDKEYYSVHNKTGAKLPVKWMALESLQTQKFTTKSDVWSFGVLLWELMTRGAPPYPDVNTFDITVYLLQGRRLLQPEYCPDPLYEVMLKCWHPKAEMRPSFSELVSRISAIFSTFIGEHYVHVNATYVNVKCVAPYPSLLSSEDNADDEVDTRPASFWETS
The target in test [3] is Epidermal growth factor receptor (Homo sapiens, UniProt P00533). The test is described as follows: Inhibition of EGFR (unknown origin).
Chain of Epidermal growth factor receptor (P00533 whole entry): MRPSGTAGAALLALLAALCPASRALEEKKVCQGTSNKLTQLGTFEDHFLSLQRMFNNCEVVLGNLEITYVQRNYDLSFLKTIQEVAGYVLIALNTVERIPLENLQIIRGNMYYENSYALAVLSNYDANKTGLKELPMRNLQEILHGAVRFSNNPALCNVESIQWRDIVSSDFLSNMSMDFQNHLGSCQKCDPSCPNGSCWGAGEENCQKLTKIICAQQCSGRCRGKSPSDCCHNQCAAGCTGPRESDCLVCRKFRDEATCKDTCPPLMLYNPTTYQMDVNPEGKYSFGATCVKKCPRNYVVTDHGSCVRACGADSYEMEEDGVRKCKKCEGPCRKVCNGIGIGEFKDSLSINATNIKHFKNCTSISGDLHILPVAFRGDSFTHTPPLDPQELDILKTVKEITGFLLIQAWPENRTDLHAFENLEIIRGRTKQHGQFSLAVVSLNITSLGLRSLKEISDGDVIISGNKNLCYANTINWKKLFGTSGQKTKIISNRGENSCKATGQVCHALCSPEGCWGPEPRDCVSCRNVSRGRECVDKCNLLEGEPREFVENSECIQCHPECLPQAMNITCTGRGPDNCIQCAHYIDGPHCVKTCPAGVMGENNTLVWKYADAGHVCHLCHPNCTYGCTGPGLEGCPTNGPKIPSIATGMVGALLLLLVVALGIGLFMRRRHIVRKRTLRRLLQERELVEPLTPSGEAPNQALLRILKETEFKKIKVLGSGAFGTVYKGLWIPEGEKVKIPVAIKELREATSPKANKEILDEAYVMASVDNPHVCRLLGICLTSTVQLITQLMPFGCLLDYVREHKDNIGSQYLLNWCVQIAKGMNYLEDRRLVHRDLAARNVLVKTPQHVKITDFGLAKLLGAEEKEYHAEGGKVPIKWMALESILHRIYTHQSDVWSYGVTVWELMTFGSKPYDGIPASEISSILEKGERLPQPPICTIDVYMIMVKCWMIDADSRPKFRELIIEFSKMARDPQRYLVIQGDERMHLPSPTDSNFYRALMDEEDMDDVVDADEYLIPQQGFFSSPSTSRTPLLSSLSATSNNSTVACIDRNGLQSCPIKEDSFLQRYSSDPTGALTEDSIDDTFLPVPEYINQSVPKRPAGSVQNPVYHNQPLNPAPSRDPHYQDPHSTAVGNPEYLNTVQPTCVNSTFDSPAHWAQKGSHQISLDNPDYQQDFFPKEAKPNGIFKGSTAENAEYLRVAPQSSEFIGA
The target of test [4] is T1, Receptor-type tyrosine-protein kinase FLT3 (Homo sapiens, UniProt P36888).
T1 sequence (P36888 whole entry): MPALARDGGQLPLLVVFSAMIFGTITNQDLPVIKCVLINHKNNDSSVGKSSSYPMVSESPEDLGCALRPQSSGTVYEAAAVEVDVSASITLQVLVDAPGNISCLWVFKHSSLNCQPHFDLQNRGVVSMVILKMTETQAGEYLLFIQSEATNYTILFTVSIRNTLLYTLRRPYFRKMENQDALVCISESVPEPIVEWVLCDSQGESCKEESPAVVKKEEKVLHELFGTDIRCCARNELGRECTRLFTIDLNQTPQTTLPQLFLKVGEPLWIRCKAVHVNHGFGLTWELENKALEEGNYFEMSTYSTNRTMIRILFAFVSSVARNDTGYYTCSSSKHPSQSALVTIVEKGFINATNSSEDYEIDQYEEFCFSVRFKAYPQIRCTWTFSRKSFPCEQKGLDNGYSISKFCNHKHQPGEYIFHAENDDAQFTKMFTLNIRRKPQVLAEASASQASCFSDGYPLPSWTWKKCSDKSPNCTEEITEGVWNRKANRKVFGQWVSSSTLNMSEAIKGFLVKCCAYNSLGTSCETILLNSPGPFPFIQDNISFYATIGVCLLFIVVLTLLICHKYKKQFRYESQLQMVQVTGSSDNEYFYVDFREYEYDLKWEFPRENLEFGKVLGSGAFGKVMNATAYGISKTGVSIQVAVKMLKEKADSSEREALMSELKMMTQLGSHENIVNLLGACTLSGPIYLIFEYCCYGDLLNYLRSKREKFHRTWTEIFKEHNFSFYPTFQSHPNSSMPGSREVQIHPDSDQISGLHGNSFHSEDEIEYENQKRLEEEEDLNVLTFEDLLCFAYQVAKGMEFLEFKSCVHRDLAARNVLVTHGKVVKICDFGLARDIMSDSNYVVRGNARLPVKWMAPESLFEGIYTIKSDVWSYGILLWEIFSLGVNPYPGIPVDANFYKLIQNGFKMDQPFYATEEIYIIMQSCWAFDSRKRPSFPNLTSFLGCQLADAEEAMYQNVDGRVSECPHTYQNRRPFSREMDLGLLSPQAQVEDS
The test is described as follows: Inhibition of FLT3 (unknown origin).

The target in test [5] is Vascular endothelial growth factor receptor 2 (Homo sapiens, UniProt P35968). The test is described as follows: Inhibition of VEGFR2 (unknown origin).
Chain of Vascular endothelial growth factor receptor 2 (P35968 whole entry): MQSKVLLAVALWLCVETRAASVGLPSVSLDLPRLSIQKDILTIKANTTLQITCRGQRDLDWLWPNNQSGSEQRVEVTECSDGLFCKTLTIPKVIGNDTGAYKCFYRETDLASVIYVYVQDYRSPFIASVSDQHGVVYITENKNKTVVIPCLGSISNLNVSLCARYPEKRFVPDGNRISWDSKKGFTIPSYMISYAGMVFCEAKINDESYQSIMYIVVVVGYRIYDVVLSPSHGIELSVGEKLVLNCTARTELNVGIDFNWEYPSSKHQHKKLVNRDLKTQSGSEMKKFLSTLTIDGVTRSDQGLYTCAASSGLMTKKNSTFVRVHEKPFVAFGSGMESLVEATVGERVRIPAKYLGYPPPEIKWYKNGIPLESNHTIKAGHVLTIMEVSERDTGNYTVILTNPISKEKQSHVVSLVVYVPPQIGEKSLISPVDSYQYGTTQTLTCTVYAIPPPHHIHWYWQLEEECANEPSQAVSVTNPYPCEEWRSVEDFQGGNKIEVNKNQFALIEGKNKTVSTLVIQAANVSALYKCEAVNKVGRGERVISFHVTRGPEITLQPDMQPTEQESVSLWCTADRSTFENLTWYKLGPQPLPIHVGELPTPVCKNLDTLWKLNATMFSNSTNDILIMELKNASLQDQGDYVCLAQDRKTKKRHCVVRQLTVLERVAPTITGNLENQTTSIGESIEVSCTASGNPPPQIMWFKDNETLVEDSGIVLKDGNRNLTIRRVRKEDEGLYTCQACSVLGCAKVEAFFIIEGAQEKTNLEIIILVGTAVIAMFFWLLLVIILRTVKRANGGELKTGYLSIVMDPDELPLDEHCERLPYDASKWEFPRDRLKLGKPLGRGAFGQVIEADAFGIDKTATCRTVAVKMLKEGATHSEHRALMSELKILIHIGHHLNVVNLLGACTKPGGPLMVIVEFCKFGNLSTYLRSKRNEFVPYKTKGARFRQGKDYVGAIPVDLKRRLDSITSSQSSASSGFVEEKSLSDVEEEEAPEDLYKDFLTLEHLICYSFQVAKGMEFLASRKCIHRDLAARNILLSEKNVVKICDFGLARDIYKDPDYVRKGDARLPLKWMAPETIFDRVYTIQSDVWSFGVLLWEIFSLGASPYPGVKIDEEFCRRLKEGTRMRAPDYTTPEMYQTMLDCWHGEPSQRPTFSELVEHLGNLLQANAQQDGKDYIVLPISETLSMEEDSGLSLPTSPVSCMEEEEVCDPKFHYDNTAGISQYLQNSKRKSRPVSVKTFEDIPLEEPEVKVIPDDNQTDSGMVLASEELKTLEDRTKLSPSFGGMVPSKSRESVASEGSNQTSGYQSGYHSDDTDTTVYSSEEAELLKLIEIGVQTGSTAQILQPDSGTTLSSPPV
The next test deals with HepG2. The test is described as follows: Antiproliferative activity against human HepG2 cells after 72 hrs by MTT assay. The format is functional, cell-based. Conditions: for IC50: Homo sapiens, HepG2, 72 h, read-out: IC50. An outline of the steps:
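Cells grown in MEM with 10% FBS. About 4×10³ cells per well, pre-incubated 24 h at 37°C in 5% CO₂. Compound added at final concentrations, then 72 h. MTT added at 5 µg/mL final for 4 h at 37°C. Formazan dissolved in DMSO and read at 492 nm against 630 nm reference. Tested three times; IC50 taken as the average of […] determinations.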

The next test concerns MCF7. The test is described as follows: Antiproliferative activity against human MCF7 cells after 72 hrs by MTT assay. The format is functional, cell-based. Conditions: for IC50: Homo sapiens, MCF7, 72 h, read-out: IC50. In short, it runs like this: as §1
Another test has as its system PC-3. The test is described as follows: Antiproliferative activity against human PC3 cells after 72 hrs by MTT assay. The format is functional, cell-based. Conditions: for IC50: Homo sapiens, PC-3, 72 h, read-out: IC50. In short, it runs like this: as §1
Test [6] concerns A549. The test is described as follows: Cell cycle arrest in human A549 cells assessed as accumulation at S phase at 4 uM after 12 hrs by propidium iodide staining-based flow cytometry (reference value: 48.44%). Type of test: functional. A general note: A flow cytometer gives signals particle by particle.
The test system of test [7] is A549. The test is described as follows: Induction of apoptosis in human A549 cells assessed as change in cell morphology at 0.8 uM after 12 hrs by acridine orange staining-based fluorescence microscopic method. Type of test: functional. In short, it runs like this:
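A549 cells in MEM with 10% FBS, about 2×10⁴ per well, pre-incubated 24 h at 37°C in 5% CO₂. Given drug-free medium or 0.80 µM compound for 12 h. Stained with acridine orange in PBS at 10 µg/mL final for 10 min in the dark, washed three times with PBS, and nuclear morphology viewed by fluorescence microscopy.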

Test [8] concerns A549. The test is described as follows: Cell cycle arrest in human A549 cells assessed as accumulation at G1 phase at 4 uM after 12 hrs by propidium iodide staining-based flow cytometry (reference value: 27.08%). The format is functional.
The subject of test [9] is A549. The test is described as follows: Cell cycle arrest in human A549 cells assessed as accumulation at G2/M phase at 4 uM after 12 hrs by propidium iodide staining-based flow cytometry (reference value: 23.62%). The format is functional.
Test [10] relates to A549. The test is described as follows: Cell cycle arrest in human A549 cells assessed as accumulation at sub-G1 phase at 4 uM after 12 hrs by propidium iodide staining-based flow cytometry (reference value: 0.06%). Type of test: functional.
Test [11] concerns A549. The test is described as follows: Antiproliferative activity against human A549 cells at 0.08 to 8 ug/ml by MTT assay. Type of test: functional, cell-based. Conditions: TDE = time-dependent effect.

The structures appear in SMILES notation. Activity calls are given as the source filed them. The rule behind the calls is not given here.

Consider `O=C(N/N=C/c1cccn1CCCN1CCCC1)Nc1ccc(Oc2ccnc3[nH]ccc23)cc1`, for which the IC50 (usually the concentration that inhibits the measured activity by half) was found to be 1300 nM with A549 [1]; 907 nM in test [2]; 45000 nM in [3]; 3800 nM in test [4]; 14400 nM in test [5]; 1420 nM in the test with HepG2. Moreover, the IC50 in the test with MCF7 stood at 4530 nM; with PC-3 it was 4290 nM.
For the molecule `O=C(N/N=C/c1ccc(Br)cc1)Nc1ccc(Oc2ccnc3[nH]ccc23)c(F)c1`, the Activity entry in the test with A549 [1] is “Dose-dependent effect”; in the test on A549 [6], 7.08%; with A549 [8], 10.67%; with A549 [9], 79.86%; in the test with HepG2, “Dose-dependent effect”; with A549 [10] it was 0.01%. Also, the Activity entry with MCF7 is “Dose-dependent effect”; with A549 [11], “Tde”; in the test with PC-3 it was “Dose-dependent effect”. The IC50 with A549 [1] is 820 nM; in test [2], 506 nM; in test [3] it was above 100000 nM; in [4], 2600 nM; in [5] it was 8900 nM; with HepG2 it was 1000 nM. Besides, the values for the IC50 in the test with MCF7 and in the test with PC-3 were 930 nM and 920 nM, respectively. For the same molecule, the result with A549 [7] was Active.

The values above are taken from ChEMBL document CHEMBL4251648, “Synthesis and bioevaluation and doking study of 1H-pyrrolo[2,3-b]pyridine derivatives bearing aromatic hydrazone moiety as c-Met inhibitors” (Eur J Med Chem, 2018).
